Assay results published in ChEMBL document CHEMBL4342512, “Discovery of [1,2,4]Triazolo[1,5-a]pyridine Derivatives as Potent and Orally Bioavailable RORγt Inverse Agonists” (ACS Med Chem Lett, 2020).
Converted amounts (≈) assume the structure as drawn.

Tests used:
[1] = Metabolic stability in human liver microsomes assessed as intrinsic clearance; format: ADME, Microsome
[2] = Metabolic stability in mouse liver microsomes assessed as intrinsic clearance; format: ADME, Microsome
[3] = Protein binding in human plasma; format: ADME, cell-free; conditions: read-out: PPB (converted)
Procedure, shortened: (§1)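 Plasma protein binding was determined in human or mouse plasma.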

[4] = Protein binding in mouse plasma; format: ADME, cell-free; conditions: read-out: PPB (converted); procedure, shortened: as §1
[5] = Solubility of compound in aqueous medium at pH 6.8; format: physicochemical
Procedure, shortened: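 Solubility was measured in the second fluid of the Japanese Pharmacopoeia Disintegration Test (pH 6.8).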

[6] = Apparent permeability across apical to basolateral side in human Caco2 cells; format: ADME, cell-based; conditions: Caco-2
Procedure, shortened: (§2)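 Bidirectional permeability was measured in the apical-to-basolateral and basolateral-to-apical directions.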

[7] = Apparent permeability across basolateral to apical side in human Caco2 cells; format: ADME, cell-based; conditions: Caco-2; procedure, shortened: as §2
[8] = Bioavailability in mouse at 2 umol/kg, po and 1 umol/kg, iv administered using cassette dosing; format: ADME, organism-based; conditions: in vivo
Procedure, shortened: (§3)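 Mouse PK by cassette dosing. The combined compounds were given orally at 2 μmol/kg and intravenously at 1 μmol/kg. PK parameters were derived from the plasma profiles.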

[9] = AUC in mouse at 2 umol/kg, po administered using cassette dosing; format: ADME, organism-based; conditions: in vivo; procedure, shortened: as §3
[10] = Clearance in mouse at 2 umol/kg, po and 1 umol/kg, iv administered using cassette dosing; format: ADME, organism-based; conditions: in vivo; procedure, shortened: as §3
[11] = Unbound clearance in mouse at 2 umol/kg, po and 1 umol/kg, iv administered using cassette dosing; format: ADME, organism-based; conditions: in vivo; procedure, shortened: as §3
[12] = Volume of distribution at steady state in mouse at 2 umol/kg, po and 1 umol/kg, iv administered using cassette dosing; format: ADME, organism-based; conditions: in vivo, read-out: Vdss; procedure, shortened: as §3
[13] = Half life in mouse at 2 umol/kg, po administered using cassette dosing; format: ADME, organism-based; conditions: in vivo; procedure, shortened: as §3
[14] = Half life in mouse at 1 umol/kg, iv administered using cassette dosing; format: ADME, organism-based; conditions: in vivo; procedure, shortened: as §3
[15] = Drug metabolism in human hepatocytes assessed as central triazolo-pyridine core derived metabolic soft spot formation by mass spectrometry; format: ADME, cell-based, Hepatocyte
[16] = Drug metabolism in human hepatocytes assessed as cyclopentyl derived oxidative adduct formation by mass spectrometry; format: ADME, cell-based, Hepatocyte

CLH [1]	CLH [2]	fraction unbound [3]	fraction unbound [4]	solubility [5]	Papp A→B [6]	Papp B→A [7]	bioavailability [8]	AUC [9]	clearance [10]	CL free [11]	Vd [12]	half-life [13]	half-life [14]	SMILES	other results
88 µL/min/mg	110 µL/min/mg	0.003	0.043	71 µM (≈ 32.1 µg/mL)	40 ×10⁻⁶ cm/s	55 ×10⁻⁶ cm/s	48%	0.49 µM·h	33.3 mL/min/kg	767 mL/min/kg	1.6 L/kg	0.7 h	0.7 h	Cc1ccc(C(=O)Nc2cc(F)cc(CN3CCN(C(=O)C4CCCC4)[C@@H](C)C3)c2C)cn1	
< 10 µL/min/mg														Cc1ccc(C(=O)Nc2cn3ncnc3c(CN3CCN(C(=O)C4CCC(F)(F)C4)[C@@H](C)C3)c2C)cn1 (stereo partly specified)	
< 10 µL/min/mg														Cc1ccc(C(=O)Nc2cn3ncnc3c(CN3CCN(C(=O)C4CCOCC4)[C@@H](C)C3)c2C)cn1	
59 µL/min/mg														Cc1ccc(C(=O)Nc2cc3nncn3c(CN3CCN(C(=O)C4CCCC4)[C@@H](C)C3)c2C)cn1	
32 µL/min/mg	11 µL/min/mg	0.227	0.212	190 µM (≈ 90.4 µg/mL)	2.5 ×10⁻⁶ cm/s	46 ×10⁻⁶ cm/s	47%	0.84 µM·h	18.3 mL/min/kg	88.3 mL/min/kg	0.77 L/kg	1.2 h	1.4 h	Cc1ccc(C(=O)Nc2cn3ncnc3c(CN3CCN(C(=O)C4CCCC4)[C@@H](C)C3)c2C)cn1	Drug metabolism [15]: Metabolite_Notdetected; Drug metabolism [16]: Metabolite_Detected

The next lines start with the compound.

SMILES	CLH [1]	CLH [2]	fraction unbound [3]	fraction unbound [4]	solubility [5]	Papp A→B [6]	Papp B→A [7]	bioavailability [8]	AUC [9]	clearance [10]	CL free [11]	Vd [12]	half-life [13]	half-life [14]	other results
Cc1ccc(C(=O)Nc2cn3ncnc3c(CN3CCN(C(=O)c4ccccc4)[C@@H](C)C3)c2C)cn1	21 µL/min/mg														
Cc1ccc(C(=O)Nc2cn3ncnc3c(CN3CCN(C(=O)C(C)C)[C@@H](C)C3)c2C)cn1	240 µL/min/mg														
Cc1ccc(C(=O)Nc2cn3ncnc3c(O[C@H]3CCN(C(=O)CC(C(F)(F)F)C(F)(F)F)[C@@H](C)C3)c2C)cn1	10 µL/min/mg	30 µL/min/mg	0.082	0.135	170 µM (≈ 97.3 µg/mL)	31 ×10⁻⁶ cm/s	51 ×10⁻⁶ cm/s	120%	15 µM·h	2.5 mL/min/kg	18.3 mL/min/kg	0.8 L/kg	3.6 h	3.9 h	
Cc1ccc(C(=O)Nc2cn3ncnc3c(CN3CCN(C(=O)CCC(F)(F)F)[C@@H](C)C3)c2C)cn1	< 10 µL/min/mg														
Cc1ccc(C(=O)Nc2cn3ncnc3c(O[C@@H]3CCN(C(=O)CC(C(F)(F)F)C(F)(F)F)[C@@H](C)C3)c2C)cn1	28 µL/min/mg														
Cc1ccc(C(=O)Nc2cn3ncnc3c(CN3CCN(C(=O)CC(C)C)[C@@H](C)C3)c2C)cn1	20 µL/min/mg														
Cc1ccc(C(=O)Nc2cn3ncnc3c(CN3CCN(C(=O)CC(C(F)(F)F)C(F)(F)F)[C@@H](C)C3)c2C)cn1	< 10 µL/min/mg	< 10 µL/min/mg	0.139	0.233	200 µM (≈ 114 µg/mL)	9.6 ×10⁻⁶ cm/s	36 ×10⁻⁶ cm/s	110%	2.3 µM·h	18.3 mL/min/kg	75 mL/min/kg	1.1 L/kg	1.1 h	1 h	
